Active and inactive are the calls of the source. The rule behind the calls is not given here.
Assays:
Rattus norvegicus [1] = assay: Antihypertensive activity in spontaneously hypertensive rats (SHR) at 5 mg/kg dose (po) after 6 h; format: functional
Method in brief: (§1)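 Spontaneously hypertensive rats given 5 mg/kg orally; blood pressure measured, with percentage reduction determined at 1 and 6 h after dosing.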

Rattus norvegicus [2] = assay: Antihypertensive activity in spontaneously hypertensive rats (SHR) at 5 mg/kg dose (po) after 1 h; format: functional; method in brief: as §1
Oryctolagus cuniculus [3] = species on record: Oryctolagus cuniculus; assay: Concentration producing a 40% increase in [3H]- overflow in rabbit pulmonary artery (Functional alpha-antagonist activity)
Oryctolagus cuniculus [4] = species on record: Oryctolagus cuniculus; assay: Concentration producing a 40% reduction in contractile response in rabbit pulmonary artery (Functional alpha-antagonist activity)
[5] = target: T1, Adrenergic receptor alpha-2 (Rattus norvegicus) (UniProt P22086+P19328+P22909); assay: Binding affinity for alpha-2 adrenergic receptor by displacement of [3H]clonidine at 10e-6 M from rat brain homogenate preparation; format: tissue-based
Method in brief: (§2)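 Rat brain homogenate; percentage displacement of [3H]clonidine by test agent at 10⁻⁶ M; NA denotes under 50%. Mean ± SEM of at least three separate experiments, each in triplicate.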

[6] = target: T2, Adrenergic receptor alpha-1 (Rattus norvegicus, UniProt P15823+P23944+P43140); assay: Binding affinity for alpha-1 adrenergic receptor by displacement of [3H]-prazosin from rat brain homogenate preparation; format: tissue-based
T2 sequence (P15823 whole entry): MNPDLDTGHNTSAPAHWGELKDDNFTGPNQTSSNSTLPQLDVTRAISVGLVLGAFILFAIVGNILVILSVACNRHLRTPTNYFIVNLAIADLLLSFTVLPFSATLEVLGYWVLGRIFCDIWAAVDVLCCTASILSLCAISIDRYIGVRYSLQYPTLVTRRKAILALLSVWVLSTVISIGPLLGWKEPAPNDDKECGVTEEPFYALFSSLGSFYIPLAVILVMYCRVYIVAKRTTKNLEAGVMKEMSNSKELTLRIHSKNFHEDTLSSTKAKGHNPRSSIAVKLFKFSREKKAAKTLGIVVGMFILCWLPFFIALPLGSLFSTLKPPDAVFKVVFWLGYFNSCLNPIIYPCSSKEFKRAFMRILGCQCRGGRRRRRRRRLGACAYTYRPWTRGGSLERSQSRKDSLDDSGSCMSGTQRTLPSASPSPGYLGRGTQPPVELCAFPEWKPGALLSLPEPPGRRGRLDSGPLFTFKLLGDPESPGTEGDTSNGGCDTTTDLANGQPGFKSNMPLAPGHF
T2 sequence (P23944 whole entry): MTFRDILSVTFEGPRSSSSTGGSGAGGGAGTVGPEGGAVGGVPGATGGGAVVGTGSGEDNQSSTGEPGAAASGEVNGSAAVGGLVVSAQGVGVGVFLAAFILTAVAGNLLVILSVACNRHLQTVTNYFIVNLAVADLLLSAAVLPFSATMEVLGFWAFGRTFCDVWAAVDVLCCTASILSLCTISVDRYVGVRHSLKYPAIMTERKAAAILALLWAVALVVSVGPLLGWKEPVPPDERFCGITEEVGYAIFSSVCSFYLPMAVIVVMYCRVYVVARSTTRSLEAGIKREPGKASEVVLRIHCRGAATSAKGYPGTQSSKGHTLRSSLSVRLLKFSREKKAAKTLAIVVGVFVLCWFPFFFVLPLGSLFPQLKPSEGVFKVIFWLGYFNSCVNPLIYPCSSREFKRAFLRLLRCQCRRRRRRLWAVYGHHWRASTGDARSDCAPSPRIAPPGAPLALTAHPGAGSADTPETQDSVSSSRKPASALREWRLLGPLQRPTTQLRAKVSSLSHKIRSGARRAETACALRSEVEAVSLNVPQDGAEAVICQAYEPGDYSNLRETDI
T2 sequence (P43140 whole entry): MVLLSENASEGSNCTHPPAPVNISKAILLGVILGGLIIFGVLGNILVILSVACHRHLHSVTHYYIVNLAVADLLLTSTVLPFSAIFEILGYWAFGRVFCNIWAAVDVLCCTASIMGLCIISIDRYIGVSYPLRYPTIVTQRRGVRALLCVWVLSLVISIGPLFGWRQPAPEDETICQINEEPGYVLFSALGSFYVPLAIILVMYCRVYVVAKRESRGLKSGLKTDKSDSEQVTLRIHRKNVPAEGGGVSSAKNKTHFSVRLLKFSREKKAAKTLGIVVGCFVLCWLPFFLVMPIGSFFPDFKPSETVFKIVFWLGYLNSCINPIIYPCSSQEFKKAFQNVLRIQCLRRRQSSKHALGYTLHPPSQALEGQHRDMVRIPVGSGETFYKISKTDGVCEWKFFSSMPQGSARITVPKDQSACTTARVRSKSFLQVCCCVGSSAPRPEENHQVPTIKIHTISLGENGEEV

Oryctolagus cuniculus [7] = species on record: Oryctolagus cuniculus; assay: Concentration producing a 40% increase in [3H]- overflow in rabbit pulmonary artery (Functional alpha-antagonist activity);EC40-pre, NA=indicates no activity at 10e-5 M.
Oryctolagus cuniculus [8] = species on record: Oryctolagus cuniculus; assay: Concentration producing a 40% reduction in contractile response in rabbit pulmonary artery (Functional alpha-antagonist activity); EC40-post
Oryctolagus cuniculus [9] = species on record: Oryctolagus cuniculus; assay: Concentration producing a 40% increase in [3H]- overflow in rabbit pulmonary artery (Functional alpha-antagonist activity); EC40-pre NA=indicates no activity at 10e-5 M.
[10] = target: T1, Adrenergic receptor alpha-2 (Rattus norvegicus); assay: Binding affinity for alpha-2 adrenergic receptor by displacement of [3H]clonidine at 10e-6 M from rat brain homogenate preparation; NA=indicates less than 50%; format: tissue-based; method in brief: as §2
[11] = target: T1, Adrenergic receptor alpha-2 (Rattus norvegicus); assay: Binding affinity for alpha-2 adrenergic receptor by displacement of [3H]clonidine at 10e-6 M from rat brain homogenate preparation; indicates less than 50%; format: tissue-based; method in brief: as §2
Oryctolagus cuniculus [12] = species on record: Oryctolagus cuniculus; assay: Concentration producing a 40% increase in [3H]- overflow in rabbit pulmonary artery (Functional alpha-antagonist activity)d; NA= indicates no activity at 10e-5 M.

| SMILES | Displacement [5] [%] | Ki [6] [nM] | Displacement [10] [%] | Displacement [11] [%] | Reduction (Rattus norvegicus [1]) [%] | Reduction (Rattus norvegicus [2]) [%] | EC40 (Oryctolagus cuniculus [3]) [nM] | EC40 (Oryctolagus cuniculus [4]) [nM] | EC40 (Oryctolagus cuniculus [7]) | EC40 (Oryctolagus cuniculus [8]) [nM] | EC40 (Oryctolagus cuniculus [9]) | EC40 (Oryctolagus cuniculus [12]) |
| --- | --- | --- | --- | --- | --- | --- | --- | --- | --- | --- | --- | --- |
| COc1cc2nc(N3CCC(OCCOC4CCCC4)CC3)nc(N)c2cc1OC | – | – | – | – | 11 | 20 | – | – | – | – | – | – |
| COc1cc2nc(N3CCN(C(=O)c4ccco4)CC3)nc(N)c2cc1OC [PRAZOSIN] | – | – | – | – | 29 | 33 | 1300 | 4.5 | – | – | – | – |
| COc1cc2nc(N3CCC(OCC(O)c4ccccc4)CC3)nc(N)c2cc1OC (stereo unspecified) | 91 | 0.15 | – | – | 16 | 26 | – | – | – | – | – | – |
| CCOC(COC1CCN(c2nc(N)c3cc(OC)c(OC)cc3n2)CC1)c1ccccc1 (stereo unspecified) | 84.5 | 0.52 | – | – | 12 | 16 | – | – | – | – | – | – |
| COc1cc2nc(N3CCC(OCCOc4ccccc4)CC3)nc(N)c2cc1OC | 79.3 | 0.48 | – | – | 18 | 26 | – | – | inactive | 44 | – | – |
| COc1cc2nc(N3CCC(OCC(C)(O)c4ccccc4)CC3)nc(N)c2cc1OC (stereo unspecified) | 97 | 0.62 | – | – | 20 | 23 | – | – | – | – | – | – |
| COc1cc2nc(N3CCC(OCC(C)(C)OC)CC3)nc(N)c2cc1OC | 75.7 | 1.14 | – | – | 9 | 20 | – | – | – | – | – | – |
| CCOCC(OC1CCN(c2nc(N)c3cc(OC)c(OC)cc3n2)CC1)c1ccccc1 (stereo unspecified) | – | 10 | – | < 50 | 19 | 24 | – | – | – | – | – | – |
| CCOC(C)(COC1CCN(c2nc(N)c3cc(OC)c(OC)cc3n2)CC1)c1ccccc1 (stereo unspecified) | 97.5 | 0.15 | – | – | 13 | 20 | – | 15 | – | – | – | inactive |

Second part, led by results:

| Displacement [5] [%] | Ki [6] [nM] | Displacement [10] [%] | Displacement [11] [%] | SMILES | Reduction (Rattus norvegicus [1]) [%] | Reduction (Rattus norvegicus [2]) [%] | EC40 (Oryctolagus cuniculus [3]) [nM] | EC40 (Oryctolagus cuniculus [4]) [nM] | EC40 (Oryctolagus cuniculus [7]) | EC40 (Oryctolagus cuniculus [8]) [nM] | EC40 (Oryctolagus cuniculus [9]) | EC40 (Oryctolagus cuniculus [12]) |
| --- | --- | --- | --- | --- | --- | --- | --- | --- | --- | --- | --- | --- |
| 73.4 | 0.67 | – | – | COc1cc2nc(N3CCC(OCCOC(C)C)CC3)nc(N)c2cc1OC | 15 | 26 | – | – | – | – | – | – |
| 65.3 | 1.81 | – | – | CCOCCOC1CCN(c2nc(N)c3cc(OC)c(OC)cc3n2)CC1 | 20 | 22 | – | – | – | 38 | inactive | – |
| 55 | 3.52 | – | – | COc1cc2nc(N3CCC(OCC(C)O)CC3)nc(N)c2cc1OC (stereo unspecified) | 19 | 30 | – | – | – | – | – | – |
| – | 2.2 | < 50 | – | COc1cc2nc(N3CCC(OCCO)CC3)nc(N)c2cc1OC | 10 | 8 | – | – | – | – | – | – |
| 53 | 2.12 | – | – | COCCOC1CCN(c2nc(N)c3cc(OC)c(OC)cc3n2)CC1 | 28 | 57 | – | – | – | – | – | – |
| 76 | 1.03 | – | – | CCCCOCCOC1CCN(c2nc(N)c3cc(OC)c(OC)cc3n2)CC1 | 20 | 27 | – | – | – | – | – | – |
| 74.3 | 0.99 | – | – | CCOC(C)COC1CCN(c2nc(N)c3cc(OC)c(OC)cc3n2)CC1 (stereo unspecified) | 20 | 43 | – | – | – | – | – | – |
| 68.7 | 1.41 | – | – | COc1cc2nc(N3CCC(OCC(C)OC)CC3)nc(N)c2cc1OC (stereo unspecified) | 16 | 34 | – | – | – | – | – | – |
| 61.7 | 1.28 | – | – | COc1cc2nc(N3CCC(OCC(C)(C)O)CC3)nc(N)c2cc1OC | 22 | 40 | – | – | – | – | – | – |

— ChEMBL document CHEMBL1124050, “2,4-Diamino-6,7-dimethoxyquinazolines. 4. 2-[4-(substituted oxyethoxy) piperidino] derivatives as alpha 1-adrenoceptor antagonists and antihypertensive agents” (J Med Chem, 1988)
